In ChEMBL document CHEMBL5154695, “Design, synthesis and biological evaluation of P2-modified proline analogues targeting the HtrA serine protease in Chlamydia” (Eur J Med Chem, 2022):
pIC50: −log10 of the molar value. The source made the active and inactive calls.

Columns and labels:
[1] = molecular target: T1, Probable periplasmic serine endoprotease DegP-like (Chlamydia trachomatis, UniProt P18584); test: Inhibition of recombinant Chlamydia trachomatis HtrA serine protease using MeOCoum-ENLHLPLPI1F-D as substrate measured after 30 mins
T1 sequence (P18584 whole entry): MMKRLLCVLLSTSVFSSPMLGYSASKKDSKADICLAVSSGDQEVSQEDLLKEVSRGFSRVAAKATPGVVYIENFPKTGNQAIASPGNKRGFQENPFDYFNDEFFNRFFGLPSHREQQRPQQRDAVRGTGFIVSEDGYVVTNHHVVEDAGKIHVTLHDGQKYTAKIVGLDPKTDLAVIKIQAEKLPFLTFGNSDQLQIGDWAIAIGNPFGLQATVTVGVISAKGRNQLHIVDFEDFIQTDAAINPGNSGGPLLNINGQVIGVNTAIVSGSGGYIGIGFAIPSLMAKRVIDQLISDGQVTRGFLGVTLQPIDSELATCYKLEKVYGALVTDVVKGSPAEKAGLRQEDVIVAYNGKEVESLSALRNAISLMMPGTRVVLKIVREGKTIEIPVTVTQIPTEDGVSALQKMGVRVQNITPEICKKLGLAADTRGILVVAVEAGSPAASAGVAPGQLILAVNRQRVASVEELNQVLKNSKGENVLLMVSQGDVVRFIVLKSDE

[2] = molecular target: T2, Probable periplasmic serine endoprotease DegP-like (Chlamydia trachomatis) (UniProt P18584); test: Potency index, ratio of JO146 IC50 to test compound IC50 for inhibition of recombinant Chlamydia trachomatis HtrA serine protease using MeOCoum-ENLHLPLPI1F-D as substrate measured after 30 mins
T2 sequence (whole entry): T1 sequence (P18584 whole entry)

Chlamydia pecorum [3] = test: Antibacterial activity against Chlamydia pecorum MC/MarsBar infected in human HEp-2 cells assessed as reduction in bacterial titre at 25 uM administered at 16 hrs post infection and measured 44 hrs post infection; assay type: functional, organism-based; settings: time 28.0 hrs
HEp-2 [4] = test: Cytotoxicity against human HEp-2 cells assessed as reduction in cell viability by measuring MTS reduction at 25 uM measured after 24 hrs by MTS assay relative to control; assay type: toxicity, cell-based; settings: hep-2, 24 h
Outline: (§1)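 HEp-2 cells plated at 5000/well, treated 24 h after plating with 25 or 100 µM inhibitor, 1% v/v DMSO or medium alone, triplicate; after 24 h exposure, MTS/PMS added for 4 h and A490 read; viability expressed relative to DMSO control; mean ± SEM, n = 3.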

HEp-2 [5] = test: Cytotoxicity against human HEp-2 cells assessed as loss of cell integrity by measuring cytosolic LDH release at 25 to 100 uM […] by LDH assay; assay type: toxicity, cell-based; settings: hep-2, 100 µM, dose 25-100 µM
Outline: (§2)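 HEp-2 cells at 5000/well, dosed 24 h after plating with 25 or 100 µM, 1% v/v DMSO or medium, triplicate; after 8 h treatment supernatant taken, incubated 30 min with CytoTox reagent then stop solution, A490 read; maximum release from untreated cells lysed with 0.8% v/v Triton X-100 45 min before harvest; extracellular LDH as % of maximum; n = 3.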

Chlamydia trachomatis [6] = test: Antibacterial activity against Chlamydia trachomatis D/UW-3/Cx infected in human HEp-2 cells assessed as reduction in bacterial titer below threshold at 50 uM administered at 16 hrs post infection and measured 44 hrs post infection; assay type: functional, organism-based; settings: time 28.0 hrs
Outline: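 C. trachomatis D (D/UW-3/Cx) in monolayers seeded 20,000 cells/well 24 h before infection; synchronised at 500 × g, 28 °C, 30 min; treated at 16 h PI (25, 50, 100 µM, triplicate) beside 1% v/v DMSO and media controls; harvested 44 h PI, passaged onto fresh monolayers, fixed, stained; IFU/mL compared against limit of detection.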

HEp-2 [7] = test: Cytotoxicity against human HEp-2 cells assessed as reduction in cell viability measured after 24 hrs by MTS assay; assay type: toxicity, cell-based; settings: hep-2, 24 h; outline: as §1
[8] = Cytotoxicity against human HEp-2 cells assessed as cell viability at 25 to 100 uM measured after 24 hrs by MTS assay relative to control; assay type: toxicity, cell-based; settings: dose 25-100 µM, read-out: Activity; outline: as §1
HEp-2 [9] = test: Cytotoxicity against human HEp-2 cells assessed as loss of cell integrity by measuring cytosolic LDH release at 25 to 100 uM […] by LDH assay relative to control; assay type: toxicity, cell-based; settings: hep-2, 100 µM, dose 25-100 µM; outline: as §2
Chlamydia trachomatis [10] = test: Antibacterial activity against Chlamydia trachomatis D/UW-3/Cx infected in human HEp-2 cells assessed as reduction in bacterial titer at 25 to 100 uM administered at 16 hrs post infection and measured 44 hrs post infection; assay type: functional, organism-based; settings: dose 25-100 µM, time 28.0 hrs
Chlamydia pecorum [11] = test: Antibacterial activity against Chlamydia pecorum MC/MarsBar infected in human HEp-2 cells assessed as reduction in bacterial titre at 25 to 100 uM administered at 16 hrs post infection and measured 44 hrs post infection; assay type: functional, organism-based; settings: dose 25-100 µM, time 28.0 hrs
[12] = Cytotoxicity against human HEp-2 cells assessed as cell viability at 100 uM measured after 24 hrs by MTS assay relative to control; assay type: toxicity, cell-based; settings: read-out: Activity; outline: as §1
HEp-2 [13] = test: Cytotoxicity against human HEp-2 cells assessed as loss of cell integrity by measuring cytosolic LDH release at 100 uM […] by LDH assay; assay type: toxicity, cell-based; settings: hep-2, 100 µM; outline: as §2

With CC(C)C(NC(=O)[C@@H]1CCCN1C(=O)[C@@H](NC(=O)OC(C)(C)C)C(C)C)P(=O)(Oc1ccccc1)Oc1ccccc1 (some centres not stated) as the compound, how does the pIC50 [1] read?
The pIC50 was 4.66.

What does the source list for CC(C)C(NC(=O)[C@@H]1CCCN1C(=O)[C@@H](NC(=O)OC(C)(C)C)C(C)(C)C)P(=O)(Oc1ccccc1)Oc1ccccc1 (some centres not stated)?
pIC50 [1]: 4.80; Ratio IC50 [2]: 1.38

With CC(C)C(NC(=O)[C@@H]1C[C@@H](c2ccccc2)CN1C(=O)[C@@H](NC(=O)OC(C)(C)C)C(C)(C)C)P(=O)(Oc1ccccc1)Oc1ccccc1 (mixture of isomers) as the compound, how does the pIC50 [1] read?
Its pIC50 is 4.23.

What about the Activity (Chlamydia pecorum [3]) of the same compound?
The Activity was “Active”.

And the Activity (HEp-2 [4])?
Its Activity is < 30%.

What about the Activity (HEp-2 [5]) of the same compound?
Its Activity is “Non-Toxic”.

And the Activity (Chlamydia trachomatis [6])?
The Activity was “Active”.

With CC(C)C(NC(=O)[C@@H]1C[C@@H](OC(=O)CN)CN1C(=O)[C@@H](NC(=O)OC(C)(C)C)C(C)(C)C)P(=O)(Oc1ccccc1)Oc1ccccc1 (mixture of isomers) as the compound, how does the pIC50 [1] read?
Its pIC50 is 4.86.

And the Activity (HEp-2 [4])?
The Activity was < 30%.

And the Activity (HEp-2 [5])?
Its Activity is “Non-Toxic”.

Which Activity (HEp-2 [7]) does the source give for CC(C)C(NC(=O)[C@@H]1C[C@@H](n2cc(C(N)=O)nn2)CN1C(=O)[C@@H](NC(=O)OC(C)(C)C)C(C)(C)C)P(=O)(Oc1ccccc1)Oc1ccccc1 (mixture of isomers) here?
Its Activity is “Non-Toxic”.

With CC(C)C(NC(=O)[C@@H]1C[C@@H](C2CCCCC2)CN1C(=O)[C@@H](NC(=O)OC(C)(C)C)C(C)(C)C)P(=O)(Oc1ccccc1)Oc1ccccc1 (mixture of isomers) as the compound, how does the pIC50 [1] read?
Its pIC50 is 3.79.

And the Activity (Chlamydia pecorum [3])?
Its Activity is “Active”.

And the viability at 24 h, up to 100 µM [8]?
Its viability at 24 h, up to 100 µM is 10%.

What about the Activity (HEp-2 [9]) of the same compound?
Its Activity is 80%.

What about the Activity (Chlamydia trachomatis [6]) of the same compound?
The Activity was “Active”.

For CC(C)C(NC(=O)[C@@H]1C[C@@H](n2nnc(O)c2O)CN1C(=O)[C@@H](NC(=O)OC(C)(C)C)C(C)(C)C)P(=O)(Oc1ccccc1)Oc1ccccc1 (mixture of isomers), which Activity (HEp-2 [7]) is on record?
Its Activity is “Non-Toxic”.

With CC(C)C(NC(=O)[C@@H]1C[C@@H](n2cc(CO)nn2)CN1C(=O)[C@@H](NC(=O)OC(C)(C)C)C(C)(C)C)P(=O)(Oc1ccccc1)Oc1ccccc1 (mixture of isomers) as the compound, how does the pIC50 [1] read?
The pIC50 was 4.10.

What about the Activity (HEp-2 [7]) of the same compound?
Its Activity is “Non-Toxic”.

And the Activity (Chlamydia trachomatis [10])?
Its Activity is “Active”.

With CC(C)C(NC(=O)[C@@H]1C[C@@H](n2nncc2C(C)(C)O)CN1C(=O)[C@@H](NC(=O)OC(C)(C)C)C(C)(C)C)P(=O)(Oc1ccccc1)Oc1ccccc1 (mixture of isomers) as the compound, how does the pIC50 [1] read?
Its pIC50 is 4.02.

What about the Activity (HEp-2 [7]) of the same compound?
Its Activity is “Non-Toxic”.

What about the Activity (Chlamydia trachomatis [10]) of the same compound?
The Activity was “Active”.

With CC(C)C(NC(=O)[C@@H]1C[C@H](n2nncc2C(C)(C)O)CN1C(=O)[C@@H](NC(=O)OC(C)(C)C)C(C)(C)C)P(=O)(Oc1ccccc1)Oc1ccccc1 (mixture of isomers) as the compound, how does the pIC50 [1] read?
The pIC50 was 4.52.

And the Activity (Chlamydia pecorum [11])?
The Activity was “Active”.

What about the Activity (HEp-2 [7]) of the same compound?
The Activity was “Non-Toxic”.

What about the Activity (Chlamydia trachomatis [10]) of the same compound?
The Activity was “Active”.

With CC(C)C(NC(=O)[C@@H]1C[C@@H](n2cc(C(C)(C)O)nn2)CN1C(=O)[C@@H](NC(=O)OC(C)(C)C)C(C)(C)C)P(=O)(Oc1ccccc1)Oc1ccccc1 (mixture of isomers) as the compound, how does the pIC50 [1] read?
The pIC50 was 4.14.

And the Activity (HEp-2 [7])?
Its Activity is “Non-Toxic”.

With CC(C)C(NC(=O)[C@@H]1C[C@@H](n2nncc2C(N)=O)CN1C(=O)[C@@H](NC(=O)OC(C)(C)C)C(C)(C)C)P(=O)(Oc1ccccc1)Oc1ccccc1 (mixture of isomers) as the compound, how does the Activity (Chlamydia pecorum [11]) read?
Its Activity is “Active”.

And the Activity (HEp-2 [7])?
Its Activity is “Non-Toxic”.

What about the Activity (Chlamydia trachomatis [10]) of the same compound?
The Activity was “Active”.

With CC(C)C(NC(=O)[C@@H]1C[C@@H](O)CN1C(=O)[C@@H](NC(=O)OC(C)(C)C)C(C)(C)C)P(=O)(Oc1ccccc1)Oc1ccccc1 (mixture of isomers) as the compound, how does the pIC50 [1] read?
The pIC50 was 4.85.

And the Activity (HEp-2 [4])?
The Activity was < 30%.

What about the Activity (HEp-2 [5]) of the same compound?
The Activity was “Non-Toxic”.

Which results are given for CC(=O)O[C@@H]1C[C@@H](C(=O)NC(C(C)C)P(=O)(Oc2ccccc2)Oc2ccccc2)N(C(=O)[C@@H](NC(=O)OC(C)(C)C)C(C)(C)C)C1 (mixture of isomers)?
pIC50 [1]: 5.41; Activity (Chlamydia pecorum [3]): Active; Activity (HEp-2 [4]): < 30%; Activity (HEp-2 [5]): Non-Toxic; Activity (Chlamydia trachomatis [6]): Active

With CC(C)C(NC(=O)[C@@H]1C[C@H](O)CN1C(=O)[C@@H](NC(=O)OC(C)(C)C)C(C)(C)C)P(=O)(Oc1ccccc1)Oc1ccccc1 (mixture of isomers) as the compound, how does the pIC50 [1] read?
The pIC50 was 4.31.

And the Activity (HEp-2 [4])?
Its Activity is < 30%.

And the Activity (HEp-2 [5])?
Its Activity is “Non-Toxic”.

With CC(C)C(NC(=O)[C@@H]1C[C@H](n2nnc(O)c2O)CN1C(=O)[C@@H](NC(=O)OC(C)(C)C)C(C)(C)C)P(=O)(Oc1ccccc1)Oc1ccccc1 (mixture of isomers) as the compound, how does the pIC50 [1] read?
The pIC50 was 4.64.

And the Activity (HEp-2 [7])?
The Activity was “Non-Toxic”.

Which Activity (HEp-2 [7]) does the source give for CC(C)C(NC(=O)[C@@H]1C[C@H](n2cc(CO)nn2)CN1C(=O)[C@@H](NC(=O)OC(C)(C)C)C(C)(C)C)P(=O)(Oc1ccccc1)Oc1ccccc1 (mixture of isomers) here?
Its Activity is “Non-Toxic”.

What does the source list for CC(C)C(NC(=O)[C@@H]1C[C@@H](OC(=O)CCN)CN1C(=O)[C@@H](NC(=O)OC(C)(C)C)C(C)(C)C)P(=O)(Oc1ccccc1)Oc1ccccc1 (mixture of isomers)?
pIC50 [1]: 4.82; Activity (HEp-2 [4]): < 30%; Activity (HEp-2 [5]): Non-Toxic

With CC(C)C(NC(=O)[C@@H]1CCCCN1C(=O)[C@@H](NC(=O)OC(C)(C)C)C(C)(C)C)P(=O)(Oc1ccccc1)Oc1ccccc1 (mixture of isomers) as the compound, how does the pIC50 [1] read?
The pIC50 was 4.09.

And the Activity (Chlamydia pecorum [3])?
Its Activity is “Active”.

What about the Activity (HEp-2 [4]) of the same compound?
Its Activity is < 30%.

And the Activity (HEp-2 [5])?
The Activity was “Non-Toxic”.

What about the viability at 24 h, 100 µM [12] of the same compound?
The viability at 24 h, 100 µM was 50%.

And the Activity (HEp-2 [13])?
Its Activity is “Non-Toxic”.

What about the Activity (Chlamydia trachomatis [6]) of the same compound?
The Activity was “Active”.
